Measured values as given in ChEMBL document CHEMBL4052661, “Structure Based Design of N-(3-((1H-Pyrazolo[3,4-b]pyridin-5-yl)ethynyl)benzenesulfonamides as Selective Leucine-Zipper and Sterile-α Motif Kinase (ZAK) Inhibitors” (J Med Chem, 2017).
pIC50, pKd: −log10 of the molar value.

Tests used:
[1] = target: T1, Mitogen-activated protein kinase kinase kinase 20 (Homo sapiens, UniProt Q9NYL2); experiment: Inhibition of N-terminal GST-tagged recombinant human full-length ZAK expressed in baculovirus infected Sf9 insect cells using MBP as substrate after 30 mins by ADP-Glo assay
Procedure, shortened: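 ZAK activity by ADP-Glo luminescence with MBP as substrate, ATP and serially diluted compound. Reaction started by adding ATP and run 30 min at room temperature. ADP-Glo reagent was added to stop it (40 min), then detection reagent for 30 min before reading luminescence. Curves fitted; each experiment repeated at least 3 times.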
Target sequence in this assay (Q9NYL2 whole entry): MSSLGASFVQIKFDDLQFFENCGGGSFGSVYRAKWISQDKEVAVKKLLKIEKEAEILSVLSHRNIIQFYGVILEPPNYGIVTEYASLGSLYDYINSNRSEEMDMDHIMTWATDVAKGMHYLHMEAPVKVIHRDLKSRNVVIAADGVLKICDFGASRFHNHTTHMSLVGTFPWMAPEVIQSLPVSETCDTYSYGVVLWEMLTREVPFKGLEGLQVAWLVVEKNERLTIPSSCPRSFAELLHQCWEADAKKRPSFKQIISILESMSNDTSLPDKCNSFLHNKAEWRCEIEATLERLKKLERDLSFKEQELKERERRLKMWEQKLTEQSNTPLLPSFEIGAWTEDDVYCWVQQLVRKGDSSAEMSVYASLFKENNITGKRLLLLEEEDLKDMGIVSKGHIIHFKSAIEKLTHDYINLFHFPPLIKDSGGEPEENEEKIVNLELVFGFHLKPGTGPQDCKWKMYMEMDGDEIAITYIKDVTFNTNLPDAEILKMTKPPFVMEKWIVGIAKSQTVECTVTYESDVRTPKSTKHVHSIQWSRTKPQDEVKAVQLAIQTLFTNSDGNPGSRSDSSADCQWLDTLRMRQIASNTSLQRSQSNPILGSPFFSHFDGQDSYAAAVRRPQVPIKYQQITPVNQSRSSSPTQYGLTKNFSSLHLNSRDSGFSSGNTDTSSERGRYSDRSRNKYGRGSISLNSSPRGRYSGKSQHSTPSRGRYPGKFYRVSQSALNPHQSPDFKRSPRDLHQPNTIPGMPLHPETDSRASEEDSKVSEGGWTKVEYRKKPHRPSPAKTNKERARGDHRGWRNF

[2] = target: Serine/threonine-protein kinase B-raf (Homo sapiens, UniProt P15056); experiment: Inhibition of wild type GST-tagged recombinant human full-length B-RAF expressed in baculovirus expression system using Ser/Thr3 as substrate after 1 hr by FRET-based Z'-Lyte assay
Serine/threonine-protein kinase B-raf (Homo sapiens, UniProt P15056), sequence (P15056 whole entry): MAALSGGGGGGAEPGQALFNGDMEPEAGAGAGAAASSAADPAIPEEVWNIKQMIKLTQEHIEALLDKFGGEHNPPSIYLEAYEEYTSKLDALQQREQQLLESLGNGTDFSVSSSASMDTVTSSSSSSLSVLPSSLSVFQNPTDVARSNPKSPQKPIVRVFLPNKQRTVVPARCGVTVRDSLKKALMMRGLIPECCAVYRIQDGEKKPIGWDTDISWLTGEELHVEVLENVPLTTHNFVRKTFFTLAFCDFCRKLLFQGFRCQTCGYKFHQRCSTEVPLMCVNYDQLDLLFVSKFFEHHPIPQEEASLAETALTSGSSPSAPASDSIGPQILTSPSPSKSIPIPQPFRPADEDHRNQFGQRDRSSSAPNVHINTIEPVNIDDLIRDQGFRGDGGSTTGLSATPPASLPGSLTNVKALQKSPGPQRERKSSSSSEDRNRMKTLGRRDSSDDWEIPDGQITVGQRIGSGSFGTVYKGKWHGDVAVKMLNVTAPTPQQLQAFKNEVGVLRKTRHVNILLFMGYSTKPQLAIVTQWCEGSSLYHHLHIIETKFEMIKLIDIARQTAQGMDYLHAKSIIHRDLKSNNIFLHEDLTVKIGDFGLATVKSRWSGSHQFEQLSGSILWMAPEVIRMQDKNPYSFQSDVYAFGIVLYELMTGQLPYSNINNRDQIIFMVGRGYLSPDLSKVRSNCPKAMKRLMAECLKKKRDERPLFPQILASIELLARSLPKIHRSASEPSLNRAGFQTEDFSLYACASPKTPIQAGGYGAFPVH
Procedure, shortened: (§1)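 Z'-Lyte FRET assay with Ser/Thr3 peptide in kinase buffer; the final reaction held 0.002 ng B-Raf for wild type. Incubated 1 h at room temperature, then 1 h development to cleave nonphosphorylated peptide, then stop reagent. Means of 3 independent experiments.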

[3] = target: T2, Serine/threonine-protein kinase B-raf (Homo sapiens, UniProt P15056, V600E); experiment: Inhibition of recombinant human B-RAF V600E mutant using Ser/Thr3 as substrate after 1 hr by FRET-based Z'-Lyte assay
T2 sequence (P15056 2-766 V600E limits assumed): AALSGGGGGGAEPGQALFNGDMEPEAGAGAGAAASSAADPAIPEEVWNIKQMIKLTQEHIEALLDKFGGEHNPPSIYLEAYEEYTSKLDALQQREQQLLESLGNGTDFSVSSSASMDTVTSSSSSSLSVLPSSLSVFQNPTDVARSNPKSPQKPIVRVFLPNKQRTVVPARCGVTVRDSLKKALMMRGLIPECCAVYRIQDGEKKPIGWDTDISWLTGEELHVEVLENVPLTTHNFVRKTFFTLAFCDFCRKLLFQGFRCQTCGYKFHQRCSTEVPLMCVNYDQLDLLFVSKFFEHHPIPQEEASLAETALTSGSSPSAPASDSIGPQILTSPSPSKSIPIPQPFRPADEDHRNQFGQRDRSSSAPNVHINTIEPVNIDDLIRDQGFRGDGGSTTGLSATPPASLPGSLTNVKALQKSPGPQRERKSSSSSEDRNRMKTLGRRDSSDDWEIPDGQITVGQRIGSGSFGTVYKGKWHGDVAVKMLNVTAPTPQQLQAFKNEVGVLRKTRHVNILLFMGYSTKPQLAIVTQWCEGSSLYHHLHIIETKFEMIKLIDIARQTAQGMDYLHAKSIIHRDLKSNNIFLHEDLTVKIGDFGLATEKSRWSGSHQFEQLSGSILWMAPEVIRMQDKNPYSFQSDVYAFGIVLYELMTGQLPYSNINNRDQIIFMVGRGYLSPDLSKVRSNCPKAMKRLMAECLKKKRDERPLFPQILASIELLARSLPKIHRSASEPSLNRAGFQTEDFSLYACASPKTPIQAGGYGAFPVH

[4] = test system: Rattus norvegicus; experiment: Inhibition of myocardial hypertrophy in spontaneous hypertensive WKY rat model assessed as left ventricular mass at diastole at 20 mg/kg, po administered for 4 continuous weeks (reference value: 1.2 +/- 0.052 g); assay type: functional
Procedure, shortened: (§2)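 Spontaneously hypertensive rats randomized into 3 groups given oral 0, 10 or 20 mg/kg/day for 4 continuous weeks; normotensive Wistar-Kyoto rats as reference; n = 6 per group. After sacrifice, left ventricles were collected to measure mass at diastole and systole; heart sections stained with hematoxylin and eosin for cardiomyocyte arrangement.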

[5] = test system: Rattus norvegicus; experiment: Inhibition of myocardial hypertrophy in po dosed spontaneous hypertensive WKY rat model assessed as restoration of cardiomyocyte disarrangement to normal phenomena administered for 4 continuous weeks by Hematoxylin and eosin staining-based light microscopic method; assay type: functional, organism-based; procedure, shortened: as §2
[6] = target: T3, Tyrosine-protein kinase Srms (Homo sapiens, UniProt Q9H3Y6); experiment: Binding affinity to partial length human SRMS expressed in HEK293 cells by active-site-dependent competition assay; assay type: cell-based
T3 sequence (Q9H3Y6 whole entry): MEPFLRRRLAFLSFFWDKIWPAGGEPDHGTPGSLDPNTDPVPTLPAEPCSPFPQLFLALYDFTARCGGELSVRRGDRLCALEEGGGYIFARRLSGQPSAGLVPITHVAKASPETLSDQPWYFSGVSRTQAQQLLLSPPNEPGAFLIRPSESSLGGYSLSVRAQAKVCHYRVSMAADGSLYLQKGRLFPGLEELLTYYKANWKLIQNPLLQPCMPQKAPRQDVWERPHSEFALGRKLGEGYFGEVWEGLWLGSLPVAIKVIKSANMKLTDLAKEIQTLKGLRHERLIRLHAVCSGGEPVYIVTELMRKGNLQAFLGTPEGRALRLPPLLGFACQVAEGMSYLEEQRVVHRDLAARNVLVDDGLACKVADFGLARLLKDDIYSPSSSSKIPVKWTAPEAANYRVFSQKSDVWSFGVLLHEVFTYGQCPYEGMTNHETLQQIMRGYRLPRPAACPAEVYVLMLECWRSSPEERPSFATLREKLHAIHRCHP
Procedure, shortened: (§3)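 Active-site-dependent competition binding (KINOMEscan) run by an outside service across a panel of 468 kinases (403 nonmutated, 65 mutated); reported as binding constant Kd.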

[7] = target: T1, Mitogen-activated protein kinase kinase kinase 20; experiment: Inhibition of partial length human ZAK expressed in Escherichia coli BL21 assessed as remaining activity at 1 uM after 1 hr by KINOMEscan method
Procedure, shortened: (§4)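 Active-site-dependent competition binding screen run by an outside provider across a 468-kinase panel (403 nonmutated, 65 mutated kinases).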

[8] = species on record: Rattus norvegicus; experiment: Inhibition of ZAK in Ang-2-induced rat H9c2 cells assessed as downregulation of BNP levels by Western blot analysis
[9] = target: Mast/stem cell growth factor receptor Kit (Homo sapiens, UniProt P10721, V559D); experiment: Binding affinity to partial length human KIT V559D mutant expressed in Escherichia coli BL21 by active-site-dependent competition assay; procedure, shortened: as §3
[10] = target: T1, Mitogen-activated protein kinase kinase kinase 20; experiment: Binding affinity to partial length human ZAK expressed in Escherichia coli BL21 by active-site-dependent competition assay; procedure, shortened: as §3
Target sequence in this assay (Q9NYL2 whole entry): as the sequence (Q9NYL2 whole entry) above

[11] = target: T4, Aurora kinase B (Homo sapiens, UniProt Q96GD4); experiment: Inhibition of partial length human AURKB expressed in HEK293 cells assessed as remaining activity at 1 uM after 1 hr by KINOMEscan method; assay type: cell-based; procedure, shortened: as §4
T4 sequence (Q96GD4 whole entry): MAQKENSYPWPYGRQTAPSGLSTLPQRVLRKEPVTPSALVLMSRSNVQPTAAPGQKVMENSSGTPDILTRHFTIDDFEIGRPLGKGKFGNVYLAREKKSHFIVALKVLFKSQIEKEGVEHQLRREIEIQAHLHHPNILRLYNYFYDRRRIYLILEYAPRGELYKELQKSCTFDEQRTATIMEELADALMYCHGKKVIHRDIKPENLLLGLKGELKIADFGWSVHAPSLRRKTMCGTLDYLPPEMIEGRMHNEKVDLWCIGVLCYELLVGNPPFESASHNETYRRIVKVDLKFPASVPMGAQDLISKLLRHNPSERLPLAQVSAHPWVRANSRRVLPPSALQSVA

[12] = test system: Rattus norvegicus; experiment: Inhibition of myocardial hypertrophy in po dosed spontaneous hypertensive WKY rat model assessed as decrease in JNK phosphorylation administered for 4 continuous weeks by Western blot method; assay type: functional, organism-based
Procedure, shortened: (§5)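 Spontaneously hypertensive rats given oral 0, 10 or 20 mg/kg/day for 4 continuous weeks alongside normotensive Wistar-Kyoto controls; left ventricles harvested after sacrifice for Western blot analysis.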

[13] = Half life in Sprague-Dawley rat at 10 mg/kg, po by HPLC/MS analysis; assay type: ADME, organism-based; details: in vivo
Procedure, shortened: (§6)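 Sprague-Dawley rats given a single oral dose of 10 mg/kg; plasma exposure (AUC), half-life and oral bioavailability derived.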

[14] = target: T4, Aurora kinase B; experiment: Binding affinity to partial length human AURKB expressed in HEK293 cells by active-site-dependent competition assay; assay type: cell-based; procedure, shortened: as §3
[15] = target: T5, Serine/threonine-protein kinase SIK1 (Homo sapiens, UniProt P57059); experiment: Inhibition of partial length human SIK expressed in Escherichia coli BL21 assessed as remaining activity at 1 uM after 1 hr by KINOMEscan method; procedure, shortened: as §4
[16] = target: T2, Serine/threonine-protein kinase B-raf; experiment: Binding affinity to partial length human BRAF V600E mutant expressed in HEK293 cells by active-site-dependent competition assay; assay type: cell-based; procedure, shortened: as §3
[17] = target: T6, Dual specificity mitogen-activated protein kinase kinase 5 (Homo sapiens) (UniProt Q13163); experiment: Inhibition of partial length human MEK5 expressed in HEK293 cells assessed as remaining activity at 1 uM after 1 hr by KINOMEscan method; assay type: cell-based; procedure, shortened: as §4
T6 sequence (whole entry): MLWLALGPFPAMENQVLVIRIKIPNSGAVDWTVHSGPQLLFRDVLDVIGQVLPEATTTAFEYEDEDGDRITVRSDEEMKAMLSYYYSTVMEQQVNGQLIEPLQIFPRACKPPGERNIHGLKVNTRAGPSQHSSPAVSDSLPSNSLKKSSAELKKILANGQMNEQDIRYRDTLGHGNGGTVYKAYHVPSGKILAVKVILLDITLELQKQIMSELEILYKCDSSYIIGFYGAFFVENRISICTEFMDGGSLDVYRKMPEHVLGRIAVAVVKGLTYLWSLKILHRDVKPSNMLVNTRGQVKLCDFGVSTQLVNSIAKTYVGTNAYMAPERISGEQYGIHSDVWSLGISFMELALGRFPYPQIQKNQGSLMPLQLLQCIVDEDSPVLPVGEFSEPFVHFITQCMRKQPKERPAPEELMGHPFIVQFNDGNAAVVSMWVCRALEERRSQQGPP

[18] = test system: Rattus norvegicus; experiment: Inhibition of myocardial hypertrophy in po dosed spontaneous hypertensive WKY rat model assessed as downregulation of BNP levels administered for 4 continuous weeks by Western blot method; assay type: functional, organism-based; procedure, shortened: as §5
[19] = target: T3, Tyrosine-protein kinase Srms; experiment: Inhibition of partial length human SRMS expressed in HEK293 cells assessed as remaining activity at 1 uM after 1 hr by KINOMEscan method; assay type: cell-based; procedure, shortened: as §4
[20] = test system: Mast/stem cell growth factor receptor Kit (Homo sapiens), P10721 [L576P]; experiment: Inhibition of partial length human KIT L576P mutant expressed in Escherichia coli BL21 assessed as remaining activity at 1 uM after 1 hr by KINOMEscan method; procedure, shortened: as §4
Mast/stem cell growth factor receptor Kit (Homo sapiens), P10721 [L576P], sequence (P10721 whole entry L576P): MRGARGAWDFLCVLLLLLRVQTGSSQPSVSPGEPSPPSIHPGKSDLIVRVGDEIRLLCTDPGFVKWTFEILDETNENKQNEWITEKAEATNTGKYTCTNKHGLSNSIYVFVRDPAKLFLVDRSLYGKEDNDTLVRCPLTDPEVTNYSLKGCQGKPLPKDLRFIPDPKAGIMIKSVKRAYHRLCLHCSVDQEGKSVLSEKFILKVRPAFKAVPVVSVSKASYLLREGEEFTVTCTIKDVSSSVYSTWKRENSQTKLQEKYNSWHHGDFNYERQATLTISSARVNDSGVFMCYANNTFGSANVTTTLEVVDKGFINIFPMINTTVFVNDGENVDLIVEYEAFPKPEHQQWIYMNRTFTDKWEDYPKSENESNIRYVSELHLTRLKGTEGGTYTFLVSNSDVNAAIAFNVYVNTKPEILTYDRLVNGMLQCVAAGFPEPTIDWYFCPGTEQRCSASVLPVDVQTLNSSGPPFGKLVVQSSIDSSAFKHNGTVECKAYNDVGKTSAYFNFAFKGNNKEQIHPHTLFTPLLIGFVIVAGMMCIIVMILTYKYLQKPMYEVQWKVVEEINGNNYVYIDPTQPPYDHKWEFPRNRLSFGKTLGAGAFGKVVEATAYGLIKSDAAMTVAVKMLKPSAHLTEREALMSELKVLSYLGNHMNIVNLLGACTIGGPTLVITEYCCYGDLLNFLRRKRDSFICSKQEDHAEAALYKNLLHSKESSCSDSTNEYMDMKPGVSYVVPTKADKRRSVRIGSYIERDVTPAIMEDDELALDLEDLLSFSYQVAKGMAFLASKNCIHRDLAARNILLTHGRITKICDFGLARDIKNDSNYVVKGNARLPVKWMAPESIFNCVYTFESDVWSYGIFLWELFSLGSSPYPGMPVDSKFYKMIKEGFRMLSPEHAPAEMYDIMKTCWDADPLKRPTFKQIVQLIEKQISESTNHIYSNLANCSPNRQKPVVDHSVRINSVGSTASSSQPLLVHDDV

[21] = target: T7, Tyrosine-protein kinase FRK (Homo sapiens, UniProt P42685); experiment: Binding affinity to partial length human FRK expressed in Escherichia coli BL21 by active-site-dependent competition assay; procedure, shortened: as §3
T7 sequence (P42685 whole entry): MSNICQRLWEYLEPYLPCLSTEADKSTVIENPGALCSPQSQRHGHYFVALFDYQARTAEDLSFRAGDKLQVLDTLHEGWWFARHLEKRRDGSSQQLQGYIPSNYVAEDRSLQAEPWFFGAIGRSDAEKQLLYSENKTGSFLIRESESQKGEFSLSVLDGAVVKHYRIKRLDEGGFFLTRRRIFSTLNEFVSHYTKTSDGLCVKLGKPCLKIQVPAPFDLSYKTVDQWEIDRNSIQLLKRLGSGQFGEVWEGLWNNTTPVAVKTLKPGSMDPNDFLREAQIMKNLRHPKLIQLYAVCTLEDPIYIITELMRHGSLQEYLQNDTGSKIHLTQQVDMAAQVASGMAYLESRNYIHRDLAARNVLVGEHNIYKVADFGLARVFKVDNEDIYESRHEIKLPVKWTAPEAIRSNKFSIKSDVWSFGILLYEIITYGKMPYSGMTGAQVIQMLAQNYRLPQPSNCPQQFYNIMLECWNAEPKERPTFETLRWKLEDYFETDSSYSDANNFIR

[22] = target: T2, Serine/threonine-protein kinase B-raf; experiment: Inhibition of partial length human BRAF V600E mutant expressed in HEK293 cells using Ser/Thr3 as substrate after 1 hr by FRET-based Z'-Lyte assay
Procedure, shortened: as §1, with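 “reagent. Controls: phosphopeptide for 100% phosphorylation, buffer instead of ATP for 100% inhibition, DMSO vehicle for 0% inhibition.” for “reagent.”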

[23] = target: T7, Tyrosine-protein kinase FRK; experiment: Inhibition of partial length human FRK expressed in Escherichia coli BL21 assessed as remaining activity at 1 uM after 1 hr by KINOMEscan method; procedure, shortened: as §4
[24] = Protein binding in mouse plasma at 1 uM after 4 hrs by equilibrium dialysis method; assay type: ADME, cell-free; details: read-out: PPB (converted)
[25] = target: Mast/stem cell growth factor receptor Kit (Homo sapiens, UniProt P10721, L576P); experiment: Binding affinity to partial length human KIT L576P mutant expressed in Escherichia coli BL21 by active-site-dependent competition assay; procedure, shortened: as §3
[26] = test system: Rattus norvegicus; experiment: Inhibition of myocardial hypertrophy in po dosed spontaneous hypertensive WKY rat model assessed as decrease in left ventricular mass at diastole administered for 4 continuous weeks; assay type: functional, organism-based; procedure, shortened: as §2
[27] = target: T5, Serine/threonine-protein kinase SIK1; experiment: Binding affinity to partial length human SIK expressed in Escherichia coli BL21 by active-site-dependent competition assay; procedure, shortened: as §3
[28] = test system: Rattus norvegicus; experiment: Inhibition of myocardial hypertrophy in po dosed spontaneous hypertensive WKY rat model assessed as decrease in left ventricular mass at systole administered for 4 continuous weeks; assay type: functional, organism-based; procedure, shortened: as §2
[29] = target: T8, Mast/stem cell growth factor receptor Kit (Homo sapiens, UniProt P10721); experiment: Inhibition of partial length human KIT expressed in Escherichia coli BL21 assessed as remaining activity at 1 uM after 1 hr by KINOMEscan method; procedure, shortened: as §4
T8 sequence (P10721 whole entry): as the sequence (P10721 whole entry L576P) above, with P576L counted along it

[30] = test system: Rattus norvegicus; experiment: Inhibition of myocardial hypertrophy in po dosed spontaneous hypertensive WKY rat model assessed as decrease in p38 phosphorylation administered for 4 continuous weeks by Western blot method; assay type: functional, organism-based; procedure, shortened: as §5
[31] = test system: Rattus norvegicus; experiment: Inhibition of myocardial hypertrophy in spontaneous hypertensive WKY rat model assessed as decrease in left ventricular mass at systole at 10 to 20 mg/kg, po administered for 4 continuous weeks relative to control; assay type: functional; procedure, shortened: as §2
[32] = target: T8, Mast/stem cell growth factor receptor Kit; experiment: Binding affinity to partial length human KIT expressed in Escherichia coli BL21 by active-site-dependent competition assay; procedure, shortened: as §3
[33] = test system: Mast/stem cell growth factor receptor Kit (Homo sapiens), P10721 [V559D]; experiment: Inhibition of partial length human KIT V559D mutant expressed in Escherichia coli BL21 assessed as remaining activity at 1 uM after 1 hr by KINOMEscan method; procedure, shortened: as §4
Mast/stem cell growth factor receptor Kit (Homo sapiens), P10721 [V559D], sequence (P10721 whole entry V559D): as the sequence (P10721 whole entry L576P) above, with V559D, P576L counted along it

[34] = Oral bioavailability in Sprague-Dawley rat at 10 mg/kg by HPLC/MS analysis; assay type: ADME, organism-based; details: in vivo; procedure, shortened: as §6
[35] = test system: Serine/threonine-protein kinase B-raf (Homo sapiens), P15056 [V600E]; experiment: Inhibition of partial length human BRAF V600E mutant expressed in HEK293 cells assessed as remaining activity at 1 uM after 1 hr by KINOMEscan method; assay type: cell-based; procedure, shortened: as §4
Serine/threonine-protein kinase B-raf (Homo sapiens), P15056 [V600E], sequence (P15056 whole entry V600E): as the sequence (P15056 whole entry) above, with V600E counted along it

[36] = species on record: Rattus norvegicus; experiment: Inhibition of ZAK in Ang-2-induced rat H9c2 cells assessed as decrease in p38 phosphorylation by Western blot analysis
[37] = test system: Rattus norvegicus; experiment: AUC (0 to infinity) in Sprague-Dawley rat at 10 mg/kg, po by HPLC/MS analysis; assay type: ADME, organism-based; parameters: dose 10 mg/kg, time infinity, route oral; details: in vivo; procedure, shortened: as §6
[38] = target: T9, Dual specificity mitogen-activated protein kinase kinase 5 (Homo sapiens, UniProt Q13163); experiment: Binding affinity to partial length human MEK5 expressed in HEK293 cells by active-site-dependent competition assay; assay type: cell-based; procedure, shortened: as §3
T9 sequence (Q13163 whole entry): T6 sequence (whole entry)

[39] = species on record: Rattus norvegicus; experiment: Inhibition of ZAK in Ang-2-induced rat H9c2 cells assessed as decrease in JNK phosphorylation by Western blot analysis

With `COc1n[nH]c2ncc(C#Cc3c(F)ccc(NS(=O)(=O)c4ccc(Cl)cc4)c3F)cc12` the pIC50 [1] was 7.77, the pIC50 [2] was less than 6.00 and the pIC50 [3] was less than 5.00.
In the case of `Cn1ncc2cc(C#Cc3c(F)ccc(NS(=O)(=O)c4cccc(Cl)c4)c3F)cnc21`, the pIC50 [1] was less than 4.52, the pIC50 [2] was less than 5.00 and the pIC50 [3] was less than 5.00.
In the case of `COc1n[nH]c2ncc(C#Cc3c(F)ccc(NS(=O)(=O)c4ccccc4Cl)c3F)cc12`, the pIC50 [1] was 8.29, the pIC50 [2] was less than 6.00 and the pIC50 [3] was less than 6.00.
For `COc1n[nH]c2ncc(C#Cc3c(F)ccc(NS(=O)(=O)c4cccc(C#N)c4)c3F)cc12`, the Activity [4] was 0.95 g, the inhibition [5] was “Dose-dependent effect” and the pKd [6] was 7.19. For the same compound, the Activity [7] was 3%, the inhibition [8] was “Dose-dependent effect” and the pIC50 [1] was 8.48. It also gave a pKd [9] of 6.74, a pKd [10] of 8.57 and an Activity [11] of 2.4%. For the same compound, the inhibition [12] was “Dose-dependent effect”, the half-life [13] was 34.6 h and the pKd [14] was 7.19. The Activity [15] was 1.5%, the pKd [16] was 7.30 and the Activity [17] was 0.9%. The inhibition [18] was “Dose-dependent effect”, the Activity [19] was 3.9% and the Activity [20] was 5.5%. For the same compound, the pKd [21] was 7.66, the pIC50 [22] was less than 5.00 and the Activity [23] was 1.9%. It also gave a pIC50 [2] of less than 6.00, a fraction unbound at 4 h, 1 µM [24] of 0.002 and a pKd [25] of 6.68. For the same compound, the inhibition [26] was “Dose-dependent effect”, the pKd [27] was 7.35 and the inhibition [28] was “Dose-dependent effect”. The Activity [29] was 6.2%, the inhibition [30] was “Dose-dependent effect” and the “inhibition (INH)” value [31] was 3 - 8%. It also gave a pKd [32] of 6.34, an Activity [33] of 2.9% and a pIC50 [3] of less than 5.52. For the same compound, the bioavailability [34] was 20%, the Activity [35] was 9.9% and the inhibition [36] was “Dose-dependent effect”. For the same compound, the AUC [37] was 253794 µg/L/h, the pKd [38] was 7.06 and the inhibition [39] was “Dose-dependent effect”.
